Consider one compound from publication PMC2225614 (The Journal of General Physiology, 2001).

Experiment [1] relates to CHM16 (switched NH2-terminal domain through part of S1). The experiment is described as follows: Genistein inhibition of closed chimeric channel CHM16. It counts as biochemical, bovine/rat. To be noted: closed channels; behaved like parent channel. Put shortly:
(§1)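 Chimeric RETα/OLFα channels were expressed in Xenopus oocytes (50 nl of 50 ng/μl RNA, 2–7 d), and the vitelline membrane was removed. Inside-out patches were bathed in symmetrical 115 mM NaCl, 5 mM EGTA, 1 mM EDTA, 5 mM HEPES, pH 7.5, held at −75 mV. Test compound was preapplied 1 min to closed channels, then saturating 2 mM cGMP; residual current normalized to Imax.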

Experiment [2] concerns CHM 19 (RETα with the OLFα pore). Nature of the experiment: Genistein inhibition of closed chimeric channel CHM 19. It is filed as biochemical, bovine/rat. To be noted: closed channels. In a few lines:
as §1

Experiment [3] concerns CHM 30 (converse substitution in OLFα background). The experiment is described as follows: Genistein inhibition of closed chimeric channel CHM 30. The note with it: closed channels. It is filed as biochemical, bovine/rat.
For experiment [4], the target named is T1, CHM25 (RETα with H420 substituted with an asparagine) (Bos taurus, UniProt Q00194, H420Q).
T1 sequence (Q00194 1-690 H420Q): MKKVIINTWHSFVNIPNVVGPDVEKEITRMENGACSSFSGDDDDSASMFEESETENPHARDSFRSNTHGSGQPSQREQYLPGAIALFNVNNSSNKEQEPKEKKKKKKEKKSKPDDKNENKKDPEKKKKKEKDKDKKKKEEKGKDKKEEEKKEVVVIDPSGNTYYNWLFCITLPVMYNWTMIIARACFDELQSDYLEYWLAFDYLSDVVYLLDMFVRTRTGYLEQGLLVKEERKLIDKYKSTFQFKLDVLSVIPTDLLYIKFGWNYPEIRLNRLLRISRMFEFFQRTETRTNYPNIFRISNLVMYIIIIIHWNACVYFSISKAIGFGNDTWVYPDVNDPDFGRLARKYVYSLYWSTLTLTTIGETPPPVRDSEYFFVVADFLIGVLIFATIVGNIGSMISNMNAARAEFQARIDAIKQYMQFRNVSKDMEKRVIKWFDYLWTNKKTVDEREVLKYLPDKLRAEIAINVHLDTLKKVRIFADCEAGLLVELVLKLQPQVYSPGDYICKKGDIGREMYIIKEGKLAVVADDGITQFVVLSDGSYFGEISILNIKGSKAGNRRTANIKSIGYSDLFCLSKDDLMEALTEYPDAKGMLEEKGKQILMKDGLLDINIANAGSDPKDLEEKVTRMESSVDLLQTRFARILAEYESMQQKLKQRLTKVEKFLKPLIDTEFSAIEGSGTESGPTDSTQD
The experiment is described as follows: Genistein inhibition of closed chimeric channel CHM25. It is filed as biochemical, bovine/rat. The note with it: genistein applied on closed channels. Put shortly: as §1

Experiment [5] has as its system CHM18 (OLFα with a RETα cyclic nucleotide–binding domain). The experiment is described as follows: Genistein inhibition of closed chimeric channel CHM18. It counts as biochemical, bovine/rat. To be noted: closed channels. In a few lines: as §1
Experiment [6] has as its system CHM11 (RETα with OLFα pore module: S5, P region, S6, initial C-linker). Nature of the experiment: Genistein inhibition of chimeric channel CHM11. It is filed as biochemical, bovine/rat.
Experiment [7] has as its system CHM34 (converse substitution in OLFα background). Nature of the experiment: Genistein inhibition of closed chimeric channel CHM34. It is filed as biochemical, bovine/rat. The note with it: closed channels.
Experiment [8] concerns CHM22 (S5 domain exchanged between RETα and OLFα). Nature of the experiment: Genistein inhibition of closed chimeric channel CHM22. It counts as biochemical, bovine/rat. To be noted: closed channels. In a few lines:
as §1

Experiment [9] concerns the target T2, CHM35 (RETα with Q417 substituted with a histidine) (Bos taurus, UniProt Q00194, Q417H).
T2 sequence (Q00194 1-690 Q417H): T1 sequence (Q00194 1-690 H420Q) with Q417H, Q420H
The experiment is described as follows: Genistein inhibition of closed chimeric channel CHM35. It is filed as biochemical, bovine/rat. The note with it: closed channels. Put shortly:
as §1

The subject of experiment [10] is CHM 14 (OLFα except for mid-S1 through S4). Nature of the experiment: Genistein inhibition of closed chimeric channel CHM 14. It counts as biochemical, bovine/rat. To be noted: closed channels. In a few lines:
as §1

Experiment [11] deals with CHM20 (S5 domain exchanged between RETα and OLFα). The experiment is described as follows: Genistein inhibition of closed chimeric channel CHM20. It is filed as biochemical, bovine/rat. To be noted: closed channels. Put shortly:
as §1

Experiment [12] has as its system α-subunit of the rat olfactory CNG channel (OLFα). To be noted: ref Molokanova et al. 2000; cited from earlier work.

SMILES strings stand for the structures. Positions count from the first letter of the chain named.

On to `O=c1c(-c2ccc(O)cc2)coc2cc(O)cc(O)c12` [genistein], for which, in [1], the “effect of domain switch on genistein inhibition” value is recorded as “had no effect”. In addition, the “effect of domain exchange on genistein inhibition” value in experiment [2], in experiment [8] and in experiment [11] was “did not alter genistein inhibition” in each case. Moreover, the genistein inhibition result in experiment [3] is “neither substitution introduced genistein inhibition”; in experiment [4] it was “complete inhibition”; in experiment [5], “no inhibition”; in [7], “neither substitution introduced genistein inhibition”; in experiment [9] it was “did not reduce genistein inhibition”; in experiment [10], “not inhibited”. For the same compound, the genistein inhibition result in experiment [12] is reported as “do not exhibit genistein inhibition”. Also, in experiment [6] (closed state, 500 μM genistein), the maximal inhibition is approximately 15%. Also, the genistein sensitivity result in [6] (open state, up to 500 μM genistein) is “completely insensitive”.
